Shown are actives, neighbours in structure and some others; about 1.6% of the full set was active somewhere.
eIF4E 4G PPI: eIF4E–eIF4G protein interaction inhibitors, primary screen, biochemical, uHTS, TR-FRET, eIF4GI fragment. TR-FRET eIF4E-eIF4GI(517-606) binding, 2 h. inhibition, % at 21.7 µM. AID 782, 2007. actives 0.37% (n = 220,000). Eukaryotic translation initiation factor 4E (Mus musculus) + Eukaryotic translation …;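 active means inhibition above about 30%, limit read from the data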
RBBP9 inhibitor: human RBBP9 inhibitors, primary screen, biochemical, fluorescence polarization, FP-Rh probe, HTS. Serine hydrolase RBBP9 (Homo sapiens), O75884. recombinant RBBP9. inhibition, % at 7.94 µM. actives 0.2% (n = 220,000). AID 1515, 2009;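 active means inhibition above the campaign mean of all tested compounds plus 3 SD, cut at about 14% in these data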
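Assay system: recombinant human RBBP9; Reagent: Serine-hydrolase probe FP-Rh, 375 nM pre-mixing; Doses: 7.94 µM single dose, 0.794% DMSO; Incubation: 30 min then 45 min, 25 °C; Detection: fluorescence polarization (mP), excitation 525 nm, emission 598 nm; Evaluation: percent inhibition from mP, scaled between DMSO and no-protein wells.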
14-3-3 Bad PPI: inhibitors of 14-3-3 zeta/Bad binding, primary screen, biochemical, TR-FRET, bovine 14-3-3 zeta; 14-3-3 protein zeta/delta (Bos taurus), P63103; TR-FRET 14-3-3zeta/Dy647-pBad peptide displacement, 1 h; inhibition, % at 21.7 µM; actives 0.71% (n = 220,000);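 active means inhibition above about 70%, limit read from the data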
Target sequence (P63103 whole entry, looked up): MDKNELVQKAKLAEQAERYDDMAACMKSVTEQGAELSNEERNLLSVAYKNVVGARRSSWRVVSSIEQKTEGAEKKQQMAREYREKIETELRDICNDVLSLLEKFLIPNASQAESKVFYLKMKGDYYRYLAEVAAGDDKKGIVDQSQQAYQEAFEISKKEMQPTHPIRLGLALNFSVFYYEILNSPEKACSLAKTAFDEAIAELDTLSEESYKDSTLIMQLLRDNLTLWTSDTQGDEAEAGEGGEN
EBV gp42 block: Epstein-Barr virus gp42 inhibitors, primary screen, biochemical, uHTS, fluorescence polarization | actives 0.42% (n = 220,000) | inhibition, % (tested at 21.74 µM) | Fluorescence polarization binding assay, mP read-out
Target sequence (Q1HVG2 whole entry, looked up): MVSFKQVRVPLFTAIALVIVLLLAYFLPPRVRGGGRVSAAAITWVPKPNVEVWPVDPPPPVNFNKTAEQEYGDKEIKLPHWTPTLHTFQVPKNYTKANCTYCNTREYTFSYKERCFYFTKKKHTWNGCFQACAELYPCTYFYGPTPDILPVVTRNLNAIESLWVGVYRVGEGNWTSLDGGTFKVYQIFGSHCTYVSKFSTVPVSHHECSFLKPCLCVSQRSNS
PKD1 kinase inh: inhibitors of human PKD1 kinase, biochemical, fluorescence polarization | actives 0.056% (n = 200,000) | AID 797, 2007 | PKD1 kinase fluorescence polarization assay | inhibition, % (test concentration not listed) | Serine/threonine-protein kinase D1 (Homo sapiens), Q15139
Hits are given with their value; . = inactive; / = no result shown; [ ] = dose if it differs, or a comment. Unless noted, no stated cut-off is given here; in the data, active means inhibition above about 50%; inactive means the rest.

SMILES | eIF4E 4G PPI | RBBP9 inhibitor | 14-3-3 Bad PPI | EBV gp42 block | PKD1 kinase inh
CC(C)CC(C(=O)Nc1ccccc1)N1C(=O)C2C3C=CC(C3)C2C1=O (stereo unspecified) | . | . | . | . | .
CN(C)c1cc(-c2ccc([N+](=O)[O-])cc2)oc(=O)c1Cl | . | . | . | . | /
C#CCOCCOCCOCCNc1nc(N2CCN(C(=O)[C@H]([C@@H](C)CC)n3cc(CCCN=C(N)N)nn3)CC2)nc(N2CCN(C(=O)[C@H]([C@@H](C)CC)n3cc(CCCN=C(N)N)nn3)CC2)n1 | . | . | 77 | . | .
C=CCn1c(SCC(=O)Nc2ccc(-c3nc4ccc(C)cc4s3)cc2)nnc1-c1ccccc1 | 33[fluorescence artefact?] | . | 92[fluorescence artefact?] | . | .
CCCS(=O)(=O)N1CCN(CC2CC=CCC2)CC1 (stereo unspecified) | . | . | 73.1 | . | .
N#CC1=C(O)CCCn2c1nc1ccccc1c2=O | . | . | . | . | .
O=C(NCCc1ccncc1)c1ccccc1F | 60.6 | . | . | . | .
COc1ccc(C2=CSC3=NCCN23)cc1F | 38.2[fluorescence artefact?] | . | . | . | .
Cc1ccc(NC(=O)CN2C(=O)S/C(=C/c3ccc(-c4cc(C(=O)O)ccc4C)o3)C2=O)cc1C | 40 | . | 76[fluorescence artefact?] | . | .
CCc1nnc(NC(=O)Cn2nc(-c3ccc(OC)c(OC)c3)ccc2=O)s1 | . | . | . | . | .
COC(=O)c1ccc(Oc2nc(Nc3ccccc3)nc(N(C)C)n2)cc1 | . | . | . | . | .
CCC[N+](CC#CCO)(CC#Cc1ccccc1)CCC | 91.0 | . | . | . | /
CCNC(=O)NC(=O)CN(C)c1ccccc1 | . | . | . | . | .
CCOc1ccc(NC(=O)/C(C#N)=C/c2ccc(N3CCCC3)c(C)c2)cc1 | . | . | . | 94.0 | .
Cc1ccc(CSc2nnc3c(n2)OC2(Nc4ccccc4-3)C(=O)Nc3ccc(F)cc32)cc1 (stereo unspecified) | . | . | . | 151 | .
Nc1ccccc1C(=O)N1CCCC1 | . | . | . | . | .
CCOC(=O)Cn1c(=O)oc2cc(S(=O)(=O)NCc3cccs3)ccc21 | 54.0[fluorescence artefact?] | . | . | . | .
Cc1cc(NC(=O)CSc2ccccc2)no1 | 65.7 | . | . | . | .
CCOc1c(Cl)cc(Cl)cc1CNCCNCCO | . | . | 72.3 | . | .
COc1ccc(CSc2ncnc3sccc23)cc1F | . | . | . | . | .
O=C1N=c2ccccc2=C1c1sc(NS(=O)(=O)c2ccccc2)nc1O | . | . | . | . | .
CCC(O)(CC)C(=O)N/N=C/c1cc(Br)cc(Br)c1O | . | . | . | . | /
CCCCNc1ccc2c3c(cccc13)C(=O)N(CCCC)C2=O | . | . | . | 181 | /
CS(=O)(=O)NCCCCCCNS(C)(=O)=O | . | . | . | . | .
CCc1nc2ccccc2n1CC1CC1(Cl)Cl (stereo unspecified) | . | . | . | . | .
SMILES | eIF4E 4G PPI | RBBP9 inhibitor | 14-3-3 Bad PPI | EBV gp42 block | PKD1 kinase inh
CC(=O)Nc1ccc(NC(=S)NC(=O)c2ccc([N+](=O)[O-])cc2)cc1 | . | . | . | . | .
Fc1ccccc1/C=N/Nc1ncnc2nc[nH]c12 | . | . | . | 58.7 | .
CC(=O)OCC1(C)CN(c2ccccc2)NC1=O (stereo unspecified) | . | . | . | . | .
COc1cc([N+](=O)[O-])cc2sc(NC(C)=O)nc12 | . | . | . | . | /
COc1ccc(-c2ccc(/C=N/NC(=O)c3cccnc3)o2)c([N+](=O)[O-])c1 | . | . | 79.4[fluorescence artefact?] | . | .
CCOC(=O)CCCCC(=O)c1[nH]c(=O)[nH]c1CSc1nnc2c3ccccc3n(C(C)C)c2n1 | . | . | . | . | .
COc1ccc(CCNS(=O)(=O)c2ccc3c(c2)OCCO3)cc1 | . | . | 83.9 | . | .
CCC(CCC(=O)Nc1ccc(S(N)(=O)=O)cc1)C(=O)O (stereo unspecified) | . | . | . | . | .
O=[N+]([O-])c1cccc(N=Cc2sc3ccccc3c2O)c1 | . | . | 84 | . | .
O=C1NC(=O)/C(=C\c2ccc(OCc3cccc([N+](=O)[O-])c3)cc2)N1 | . | . | . | . | .
COc1cccc(OC)c1OCCCCCc1c(C)n[nH]c1C | . | . | 80.8 | . | .
O=C(Cn1cc(C(=O)C(F)(F)F)c2ccccc21)N1CCOCC1 | . | . | . | . | .
O=C1c2ccc3c4c(ccc(c24)C(=O)N1CCCCO)C(=O)N(CCCCO)C3=O | . | . | 96 | . | .
O=C(Cn1cnc2cc([N+](=O)[O-])ccc2c1=O)Nc1ccccc1-c1ccccc1 | . | . | . | . | /
OCCCc1nc2n(n1)C(c1ccccc1)C=C(c1ccc(F)cc1)N2 (stereo unspecified) | . | . | . | . | .
Cc1cc(N)ccc1N1CCCC1 | 45[fluorescence artefact?] | . | 97[fluorescence artefact?] | . | .
COc1cc(/C=N/O)ccc1Oc1ccc([N+](=O)[O-])cc1[N+](=O)[O-] | . | . | . | . | .
S=C(NCc1cccnc1)Nc1cc(Cl)cc(Cl)c1 | . | . | . | . | /
CN(Cc1ccccc1)C(=O)COC(=O)/C=C/c1ccco1 | 48.1 | . | . | . | .
COc1ccccc1-c1nn2c(-c3ccco3)nnc2s1 | . | . | 88.8 | . | .
Cc1ccc([N+](=O)[O-])cc1-c1ccc(/C=C(\C#N)c2[nH]nc(N)c2C#N)o1 | . | . | 72[fluorescence artefact?] | 60 | .
Cc1cc(/C=C(/C#N)c2nc3ccccc3[nH]2)c(C)n1-c1cc(C(=O)O)cc(C(=O)O)c1 | . | . | . | 129 | .
Cc1cc(SCc2cc(=O)[nH]c3ccccc23)nc2ccccc12 | . | . | . | . | .
c1ccc(C(CN2CCOCC2)c2ccccc2)cc1 | . | . | 84 | . | .
COc1ccc(-c2csc(Nc3ncccc3C)n2)cc1OC | . | . | . | . | .
Nc1nn2c(C(F)(F)F)cc(=O)[nH]c2c1N=Nc1cccc(F)c1 | . | . | . | . | .
Cc1cc(=O)oc2c(CN3CCC(C)CC3)c(O)c(Cl)cc12 | . | . | . | 71.9 | .
O=S1(=O)CCN2N=C(C34CC5CC(CC(C5)C3)C4)SC2=N1 | . | . | . | . | .
COC(=O)c1ccc2nc(Nc3nc4ccc(F)cc4s3)sc2c1 | . | . | 77 | . | .
